# A selection: hits, their analogues and other compounds. The true share with any hit is near 3.3%.
# Rev-RRE block: inhibitors of HIV-1 Rev-RRE RNA interaction; P05866; inhibition, % at 8 µM; hit rate 0.79% among 97,000; Rev peptide-RRE RNA binding, FRET;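 active = inhibition above the screen-wide mean plus 3 SD, cut at about 35% in these data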;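 note: 0% = median DMSO wells and 100% = median Neomycin B control wells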
#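 Assay system: labelled RRE RNA duplex and labelled Rev peptide / Medium: HEPES pH 7.5 salt buffer with EDTA / Reagent: labelled Rev peptide / Schedule: 5 + 15 min at 25 °C / Signal: FRET, excitation 480 nm, emission 540 nm donor and 671 nm acceptor / Benchmarks: DMSO and neomycin B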
# IL1B cytotox: toxic to HUVEC cells under IL-1B stimulation; HUVEC cell count loss, Hoechst imaging, IL-1B stimulated; cell count reduction, % at 2 µM; hit rate 0.41% among 94,000; AID 845;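 active = cell count reduction more than 3 SD above the screen-wide mean, cut at about 70% in these data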;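 note: normalized per plate to untreated control cells as the no-loss baseline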
# NFkB transloc inh: blocks IL-1B driven NFkB nuclear translocation in HUVEC cells; inhibition, % at 2 µM; AID 796; hit rate 0.43% among 94,000; HUVEC IL-1B NFkB p65 nuclear translocation imaging;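 active = inhibition above about 30% together with a positive call from visual inspection of the well image, limit read from the data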;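 note: nuclear over cytoplasmic p65 intensity ratio measured by imaging; 0% = IL-1B stimulated DMSO wells and 100% = unstimulated DMSO wells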
# IL1B NFkB pot: enhances IL-1B driven NFkB nuclear translocation; HUVEC IL-1B NFkB p65 nuclear translocation imaging; activation, % at 2 µM; hit rate 0.3% among 94,000; AID 819;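 active = activation above 40%, about the mean plus 3 SD, also judged a hit on visual image review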;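 note: percent activation is computed from the nuclear over cytoplasmic p65 intensity ratio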
# FAK inh: inhibitors of human focal adhesion kinase. Q05397. biochemical FAK kinase activity assay. inhibition, %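 (tested at 7 µM)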. hit rate 0.84% among 97,000; in the data active = inhibition above about 19%;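 note: 0% = DMSO and 100% = reference compound high control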
# Measles CPE: protection of cells from measles virus; Measles virus-infected cells, CPE protection, absorbance; protection (pct of control), % at 4 µM; hit rate 1.5% among 140,000; AID 841; in the data active = protection mostly above about 24%, no sharp cut-off; inactive = mostly below about 26%
# * marks the source's active call; other numbers are inactive results; x = no result shown; [ ] = another dose, or the depositor's remark.
SMILES,Rev-RRE block,IL1B cytotox,NFkB transloc inh,IL1B NFkB pot,FAK inh,Measles CPE
Cc1ccc(C)c(Cn2nnc3c(=O)[nH]c(C4CCCN(C(=O)C5CCC5)C4)nc32)c1 (stereo not given),0,0,-20,20,-1,2
Fc1ccc(NC(=S)NCc2cccs2)cc1,x,x,x,x,x,9
CCc1cc(=O)oc2cc3occ(-c4ccc(OC)c(F)c4)c3cc12,x,x,x,x,x,16
COc1cc(-c2nnc(SCC(=O)c3ccc(C)cc3)o2)cc(OC)c1OC,4,25,42*,-42,0,10
COc1cc2c(cc1NC(=O)Nc1ccc(F)cc1)oc1ccccc12,x,x,x,x,x,5
O=C(CNC(=O)c1cccc(Cl)c1)N/N=C/C=C/c1ccccc1,x,x,x,x,x,16
O=C(NC1CC1)c1c[nH]c2ccc(S(=O)(=O)Nc3cccc(C(F)(F)F)c3)cc2c1=O,10,91*,-2,2,-1,23
O=C(OC(C(=O)NCc1cccs1)c1ccccc1F)c1ccco1 (stereo not given),1,-9,-1,1,0,42*
COc1ccc(C2C=C(c3cccs3)Nc3nc(CCCO)nn32)cc1 (stereo not given),129*[fluorescence artefact?],-32,-2,2,-10,2
CCN(CC)c1ccc(NC(=O)c2ccccc2)cc1S(=O)(=O)Nc1ccccc1OC,x,x,x,x,x,45*
CC(=O)/C(C#N)=C1\NC(=O)C(Cc2ccccc2)S1 (stereo not given),5,-29,-8,8,-1,91*
CC(C)OC(=O)CSc1ncnc2c1cnn2Cc1ccccc1,12,10,14,-14,4,33*
CN1CCN(c2ccc(S(=O)(=O)N3CCCCC3)cc2NC(=O)c2ccc3ccccc3c2)CC1,x,x,x,x,x,13
O=C(CSC(=S)N1CCN(c2ccccc2)CC1)Nc1nc(-c2ccccc2)c(-c2ccccc2)o1,x,x,x,x,x,4
Cn1c(=O)c2c(nc(SCC(=O)N(C3CCCCC3)C3CCCCC3)n2C)n(C)c1=O,4,13,3,-3,0,x
O=C(CSc1nnc(SCc2cccc3ccccc23)s1)N=Nc1c(O)[nH]c2ccccc12,x,x,x,x,x,6
O=C(COC(=O)CCSc1ccccc1)NCc1ccccc1Cl,x,x,x,x,x,75*
CCC(=O)c1ccc(N2CCN(C(=O)c3ccc(Br)cc3)CC2)c(F)c1,2,-36,-9,9,-1,17
Cc1ccc2nc(-c3ccccn3)cc(C(=O)NC3CCN(C)CC3)c2c1,1,-24,-25,25,0,67*
CCCCOc1ccc(-c2nc(-c3cccnc3)no2)cc1,x,x,x,x,x,10
C/C(=N\NC(=O)CCC(=O)Nc1ccccc1)c1cccs1,x,x,x,x,x,9
CCC(Sc1ccc2nnc(-c3ccc(F)cc3)n2n1)C(=O)OC (stereo not given),2,82*,3,-3,5,20
COc1ccc2[nH]c(=O)c(CN(CCCN3CCOCC3)C(=O)NCc3ccccc3)cc2c1,0,13,-6,6,2,6
CCC(C)(C)n1nnnc1CN(Cc1cccs1)Cc1cc2cc(OC)ccc2[nH]c1=O,x,x,x,x,x,37*
CCCc1cc(C(N)=O)c(NC(=O)C2CCCO2)s1 (stereo not given),8,1,2,-2,1,9
SMILES,Rev-RRE block,IL1B cytotox,NFkB transloc inh,IL1B NFkB pot,FAK inh,Measles CPE
CSc1ccc(S(=O)(=O)Nc2ccc3c(c2)OCCO3)cc1,x,x,x,x,x,42*
CCCCCCS(=O)Cc1ccccc1 (stereo not given),x,x,x,x,x,35*
O=C(NCc1cccnc1)C1CCCCN1S(=O)(=O)c1ccc(F)cc1 (stereo not given),3,-10,10,-11,-3,19*
N#Cc1c(-n2cccc2/C=N/O)sc2c1CCCC2,10,13,8,-8,8,4
O=C(CCC(=O)OCC(=O)c1ccc(Cl)cc1)NC1CCCCC1,2,-7,3,-3,-3,64*
CCOc1ccc2nc(NC(=O)CSc3nc4c(c(=O)n(C)c(=O)n4C)n3C(C)C)sc2c1,x,x,x,x,x,2
Cn1c(Cl)c(/C=N/OC(=O)c2ccccc2Cl)c2ccccc21,7,-30,-10,10,-4,8
CC(C)CNc1nc2c(c(=O)n(C)c(=O)n2C)n1Cc1cccc(Br)c1,-6,-11,-10,10,1,11

# Screening results: PubChem BioAssay, several laboratories
